Test results from ChEMBL document CHEMBL4219076, “Synthesis, spectroscopic studies and biological evaluation of acridine derivatives: The role of aggregation on the photodynamic efficiency” (Bioorg Med Chem Lett, 2018).
One block for each compound: values may come before it. Activity calls are given as the source filed them. The rule behind the calls is not given here.

Legend:
[1] = system: HUVEC; assay: Cytotoxicity against HUVEC assessed as cell viability at 1 to 20 uM after 24 hrs under dark condition by MTT assay relative to control; assay type: functional, Homo sapiens
[2] = Drug uptake in human Hep3B cell lysosome at 10 uM after 1 hr by Draq5 staining based bright field microscopic method; assay type: ADME, subcellular; details: hep 3b2, 1 h
[3] = system: Hep 3B2; assay: Cytotoxicity against human Hep3B cells assessed as reduction in cell viability after 3 hrs under dark condition by MTT assay; assay type: functional, cell-based
[4] = system: HUVEC; assay: Cytotoxicity against HUVEC assessed as reduction in cell viability after 3 hrs under dark condition by MTT assay; assay type: functional, cell-based; details: Homo sapiens
[5] = Induction of singlet oxygen production in 90% H2O/CH3CN mixture upon irradiation of 365 nanometer light assessed as oxygenation of 1,5-DHN by UV-Visible spectroscopic method; assay type: functional
Outline: (§1)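 Singlet oxygen generation was followed by oxygenation of 1,5-dihydroxynaphthalene to juglone. Sensitizer solutions were irradiated in quartz cuvettes with 365 nm light.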

[6] = system: Hep 3B2; assay: Photocytotoxicity in human Hep3B cells assessed as cell damage preincubated for 1 hr followed by 365 nanometer UV light irradiation for 3 mins by propidium iodide staining based confocal fluorescence laser scanning microscopic method; assay type: functional
Outline: (§2)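 Hep3B cells, 30.000 cells/well, exposed to photosensitizer ([…] as printed) for 1 h, then irradiated with a 365 nm UV lamp, 6 W, for 3 min. Damaged or dead cells stained with propidium iodide (1 mM as printed) and imaged by confocal laser scanning microscopy, ex 488 nm, em 500–700 nm. Irradiated control wells received no photosensitizer.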

[7] = system: Hep 3B2; assay: Cytotoxicity against human Hep3B cells assessed as reduction in cell viability at 1 to 20 uM incubated for 3 hrs followed by incubation in compound free medium for 21 hrs under dark condition by MTT assay; assay type: functional, cell-based
[8] = Induction of singlet oxygen production in H2O upon irradiation of 365 nanometer light assessed as oxygenation of 1,5-DHN by measuring quantum yield at 33 uM by UV-Visible spectroscopic method; assay type: functional; outline: as §1
[9] = system: HUVEC; assay: Cytotoxicity against HUVEC assessed as cell viability at 1 to 20 uM after 3 hrs under dark condition by MTT assay relative to control; assay type: functional, Homo sapiens
[10] = Self-aggregating property assessed as diameter of nanostructure by scanning electron microscopic method; assay type: physicochemical
[11] = system: Hep 3B2; assay: Cytotoxicity against human Hep3B cells assessed as reduction in cell viability at 1 to 20 uM after 24 hrs under dark condition by MTT assay; assay type: functional, cell-based
[12] = Induction of singlet oxygen production in 50% H2O/CH3CN mixture upon irradiation of 365 nanometer light assessed as oxygenation of 1,5-DHN by UV-Visible spectroscopic method; assay type: functional; outline: as §1
[13] = Induction of singlet oxygen production in CH3CN upon irradiation of 365 nanometer light assessed as oxygenation of 1,5-DHN by measuring quantum yield at 33 uM by UV-Visible spectroscopic method; assay type: functional; outline: as §1
[14] = Self-aggregating property assessed as diameter of nanostructure by transmission electron microscopic method; assay type: physicochemical
[15] = Self-aggregating property assessed as diameter of nanostructure by DLS method; assay type: physicochemical
[16] = Drug uptake in human Hep3B cell mitochondria at 10 uM after 1 hr by Draq5 staining based bright field microscopic method; assay type: ADME; details: hep 3b2, 1 h
[17] = Drug uptake in human Hep3B cell endoplasmic reticulum at 10 uM after 1 hr by Draq5 staining based bright field microscopic method; assay type: ADME, subcellular; details: hep 3b2, 1 h
[18] = system: Hep 3B2; assay: Photocytotoxicity in human Hep3B cells assessed as cell damage preincubated for 1 hr followed by 365 nanometer UV light irradiation for 3 mins by propidium iodide/Hoechst 33342 staining based static cytometry coupled fluorescence microscopic method; assay type: functional
Outline: (§3)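 Hep3B cells exposed to photosensitizer for 1 h, then irradiated at 365 nm for 3 min. PI-positive cells were quantified by fluorescence microscopy coupled with static cytometry and expressed as percentage of cells, with untreated cells as reference.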

[19] = system: HUVEC; assay: Cytotoxicity against HUVEC assessed as reduction in cell viability at 1 to 20 uM incubated for 3 hrs followed by incubation in compound free medium for 21 hrs under dark condition by MTT assay; assay type: functional, cell-based; details: Homo sapiens
[20] = Drug uptake in human Hep3B cell nuclear membrane at 10 uM after 1 hr by Draq5 staining based bright field microscopic method; assay type: ADME, cell membranes; details: hep 3b2, 1 h
[21] = system: Hep 3B2; assay: Photocytotoxicity in human Hep3B cells assessed as cell damage at 20 uM preincubated for 1 hr followed by 365 nanometer UV light irradiation for 3 mins by propidium iodide/Hoechst 33342 staining based static cytometry coupled fluorescence microscopic method (reference value: 1.25%); assay type: functional; outline: as §3
[22] = Dark toxicity in human Hep3B cells assessed as cell damage at 20 uM after 1 hr by propidium iodide/Hoechst 33342 staining based static cytometry coupled fluorescence microscopic method (reference value: 1.25%); details: hep 3b2, 1 h
[23] = system: HUVEC; assay: Cytotoxicity against HUVEC assessed as reduction in cell viability at 1 to 20 uM after 3 hrs under dark condition by MTT assay; assay type: functional, cell-based; details: Homo sapiens
[24] = system: Hep 3B2; assay: Photocytotoxicity in human Hep3B cells assessed as cell damage at 10 uM preincubated for 1 hr followed by 365 nanometer UV light irradiation for 3 mins by propidium iodide staining based confocal fluorescence laser scanning microscopic method; assay type: functional; outline: as §2

Drug uptake [2]: Not Active
Activity [10]: 93 nm
Activity [14]: 135 nm
Activity [15]: 122 nm
Drug uptake [16]: Not Active
Drug uptake [17]: Not Active
Drug uptake [20]: Active
SMILES: CC(C)[C@H](NC(=O)c1c2ccccc2nc2ccccc12)C(=O)NCCCCCCCCNC(=O)[C@@H](NC(=O)c1c2ccccc2nc2ccccc12)C(C)C
Activity [1]: 27%
Activity [3]: Dose-dependent effect
IC50 [3]: 29.5 µM
Activity [4]: Dose-dependent effect
IC50 [4]: 18.6 µM
Activity [5]: inactive
Activity [6]: inactive
Activity [7]: inactive
Activity [8]: 0.01
Activity [9]: 46%
Activity [11]: Active
Activity [12]: inactive
Activity [13]: 0.96
Activity [18]: inactive
Activity [19]: inactive

Activity [15]: Not Active
SMILES: CCCNC(=O)[C@@H](NC(=O)c1c2ccccc2nc2ccccc12)C(C)C
Activity [5]: Active
Activity [21]: 8.7%
Activity [7]: inactive
Activity [8]: 0.263
Activity [11]: inactive
Activity [22]: 3.38%
Activity [12]: Active
Activity [13]: 0.97
Activity [23]: inactive
Activity [24]: Active
Activity [19]: inactive
